# ChEMBL document CHEMBL1134208, “Controlled drug release: new water-soluble prodrugs of an HIV protease inhibitor” (Bioorg Med Chem Lett, 2001)
# Legend:
# Type in all cases: ADME
# [1] = Time required for 50% release of KNI-727 at 37 degree celsius
# How it was run: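 Prodrug added from a 0.5 mM DMSO stock to PBS (pH 7.4) and incubated at 37 °C. Aliquots taken at successive time points were injected directly onto HPLC with detection at 230 nm. Loss of prodrug and appearance of released parent were followed over time to give the half-life of release.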
# [2] = Water solubility of prodrug was determined; details: buffer
# How it was run: (§1)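 Prodrug solution was passed through a membrane filter, and the dissolved prodrug concentration was then quantified by HPLC. Solubility was set against that of the parent drug measured the same way.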
# [3] = Water solubility of prodrug was determined relative to KNI-727; details: buffer; how it was run: as §1
T1/2 [1] [min],Solubility [2] [mg/mL],Relative solubility [3],Solubility [3] [mg/mL],Structure (SMILES)
1008,–,–,–,Cc1cccc(C)c1OCC(=O)N[C@@H](Cc1ccccc1)[C@H](OC(=O)CCC(=O)NCCC(=O)O)C(=O)N1CSC(C)(C)[C@H]1C(=O)NC(C)(C)C
1122,0.0735,6.6,–,Cc1cccc(C)c1OCC(=O)N[C@@H](Cc1ccccc1)[C@H](OC(=O)CCC(=O)NCC(=O)O)C(=O)N1CSC(C)(C)[C@H]1C(=O)NC(C)(C)C
20,0.21,18.9,–,Cc1cccc(C)c1OCC(=O)N[C@@H](Cc1ccccc1)[C@H](OC(=O)CCC(=O)NCC(N)=O)C(=O)N1CSC(C)(C)[C@H]1C(=O)NC(C)(C)C
960,0.0895,8.1,–,Cc1cccc(C)c1OCC(=O)N[C@@H](Cc1ccccc1)[C@H](OC(=O)CCC(N)=O)C(=O)N1CSC(C)(C)[C@H]1C(=O)NC(C)(C)C
1680,56.9,–,5130,Cc1cccc(C)c1OCC(=O)N[C@@H](Cc1ccccc1)[C@H](OC(=O)CCCC(=O)NCCN)C(=O)N1CSC(C)(C)[C@H]1C(=O)NC(C)(C)C.Cl
21,115.4,–,10400,Cc1cccc(C)c1OCC(=O)N[C@@H](Cc1ccccc1)[C@H](OC(=O)CCC(=O)NCCN)C(=O)N1CSC(C)(C)[C@H]1C(=O)NC(C)(C)C.Cl
< 1,136.7,–,12300,Cc1cccc(C)c1OCC(=O)N[C@@H](Cc1ccccc1)[C@H](OC(=O)CC(C)(C)C(=O)NCCN)C(=O)N1CSC(C)(C)[C@H]1C(=O)NC(C)(C)C.Cl
528,< 0.0111,–,–,Cc1cccc(C)c1OCC(=O)N[C@@H](Cc1ccccc1)[C@H](OC(=O)CCC(=O)NCc1ccccc1)C(=O)N1CSC(C)(C)[C@H]1C(=O)NC(C)(C)C.Cl
11,171.5,–,–,Cc1cccc(C)c1OCC(=O)N[C@@H](Cc1ccccc1)[C@H](OC(=O)CCC(=O)NCCN(C)C)C(=O)N1CSC(C)(C)[C@H]1C(=O)NC(C)(C)C.Cl
